Only some compounds are listed: those with a hit (about 3.8% of all), similar ones and a draw of the others.
FN deposition inh: fibronectin deposition inhibition | AH1F fibroblasts, Alexa488-fibronectin deposition fluorescence, overnight | inhibition, % at 12.6 µM | 0.086% of 350,000 active;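 active means mean inhibition across replicates of 30% or more, regardless of how many single replicates reach that level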;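 further: positive control wells lacked labelled fibronectin entirely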
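Assay system: AH1F fibroblasts assembling fluorescent fibronectin matrix; Amount: 10000 AH1F cells per well; Buffer or medium: DMEM, 2% serum; Probe or stimulus: Alexa488-fibronectin, 24 nM final in well; Doses: single compound dose, delivered by pin transfer; Incubation: 1 h adhesion, overnight exposure; Measured by: fluorescence 485/525 nm; Read-out: fibronectin deposition inhibition.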
DENV2 CPE: inhibitors of DENV2 cytopathic effect | DENV2-infected cells, cytopathic effect rescue, plate reader | AID 651640 | CPE inhibition, % at 9.99 µM | 1.7% of 350,000 active; in the data active means CPE inhibition above about 20%, passing the limit was not always enough; tested in BHK-21 cells;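 further: 0% = median of neutral control wells and 100% = median of positive control wells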
SIRT5 block: blocks human SIRT5 desuccinylation of peptide; Q9NXA8; Purified SirT5, succinyl-peptide AMC, trypsin-coupled fluorescence; inhibition, % at 15 µM; 1.1% of 330,000 active; AID 652115; in the data active means inhibition above about 15%
Target sequence (Q9NXA8 whole entry, looked up): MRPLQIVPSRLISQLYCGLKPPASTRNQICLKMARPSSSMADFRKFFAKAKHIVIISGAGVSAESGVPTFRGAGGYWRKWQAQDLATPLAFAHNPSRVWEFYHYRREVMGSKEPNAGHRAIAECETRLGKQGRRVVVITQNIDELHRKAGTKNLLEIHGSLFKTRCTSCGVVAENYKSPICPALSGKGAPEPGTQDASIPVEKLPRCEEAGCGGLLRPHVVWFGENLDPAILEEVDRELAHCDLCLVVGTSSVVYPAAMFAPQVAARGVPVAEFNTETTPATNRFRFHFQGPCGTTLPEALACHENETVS
XiGFP reactiv: X-chromosome reactivation activator. XiGFP mouse fibroblasts, % GFP-positive cells imaging, 3 d; cells co-treated with 5-aza-dC sensitizer; scaled so ellipticine positive control = 100%. activation, % at 7.58 µM. 0.055% of 360,000 active. AID 743238;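 active means mean normalized replicate activation at least 10% and every replicate at or above 10%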;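 further: 0% = median of on-plate neutral control wells and 100% = ellipticine 6 µM median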
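Material: XiGFP fibroblasts, SV40-immortalized; Buffer or medium: DMEM containing 5-aza-dC; Compound dosing: single point; Times: 3 days compound exposure.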
ARNT TACC3 PPI: disrupts binding between human ARNT and TACC3. AID 623870. inhibition, % at 9.99 µM. Q9Y6A5. 0.66% of 390,000 active. AlphaScreen His-ARNT PAS-B/GST-TACC3 binding, luminescence; TACC3 fragment carries E629A point mutation;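 active means mean inhibition of replicates at least 50% and at least half of replicates each reaching 50%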;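 further: 0% = complete ARNT plus TACC3 wells and 100% = ARNT alone without TACC3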
FGF22 binding: shifts melting point of recombinant human FGF22 | recombinant FGF22 thermal shift, SYPRO orange fluorescence; percent of sucrose octasulfate shift, DMSO zero | Q9HCT0 | activity (Tm shift, normalised), % at 9.99 µM | 1.5% of 340,000 active;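 active means mean Tm shift, scaled 0 neutral to 100 positive control, at about 1.3% or above, every replicate too, limit read from the data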
Target sequence (Q9HCT0 whole entry, looked up): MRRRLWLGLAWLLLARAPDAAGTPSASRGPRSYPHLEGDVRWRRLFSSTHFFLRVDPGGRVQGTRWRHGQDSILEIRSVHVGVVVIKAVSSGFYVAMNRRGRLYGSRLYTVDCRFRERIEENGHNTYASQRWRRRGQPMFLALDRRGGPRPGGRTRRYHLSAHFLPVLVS
* hit, by the source's call; ? = inconclusive; / = no result shown; ! = a repeat was not active.

SMILES | FN deposition inh | DENV2 CPE | SIRT5 block | XiGFP reactiv | ARNT TACC3 PPI | FGF22 binding
CCN(CC)C(=O)c1nc[nH]c1C(=O)N1CCC(C)CC1 | -4 | -8 | 0 | 0 | -17 | 9.1*
C[C@H](CO)N1C[C@H](C)[C@@H](CN(C)Cc2ccc3c(c2)OCO3)Oc2cc(-c3cccc(C(=O)N(C)C)c3)ccc2S1(=O)=O | / | 15 | 18* | 0 | 15 | 0
CC(C)(C)OC(=O)N1CCC(NC(=O)c2nc[nH]c2C(=O)NCC(=O)OCc2ccccc2)CC1 | -4 | 38* | / | 0 | 4 | 0
COCC(=O)N1C[C@@H](C)[C@@H](OC)CN(C)C(=O)c2ccc(NC(=O)c3ccc(F)cc3)cc2OC[C@H]1C | 4 | -5 | -3 | 0 | -12 | 0
COc1ccc(NC(=O)N(C)C[C@H]2Oc3cc(C#CCC(C)C)ccc3S(=O)(=O)N([C@@H](C)CO)C[C@@H]2C)cc1 | / | 3 | 33* | 0 | 9 | 0
Cc1cccc(-c2ccc([C@@H]3[C@@H](CO)N4C(=O)CN(S(=O)(=O)c5cccc(F)c5)C[C@@H]34)cc2)c1 | / | -5 | 20* | 0 | / | 0
COc1ccc(C(CNC(=O)c2cccc(S(=O)(=O)N3CCCCC3)c2)N2CCCC2)cc1 (stereo not given) | 12 | 17 | 24* | 0 | / | 0
COc1ccc(NC(=O)N(C)[C@H]2C[C@H]3c4[nH]c5ccccc5c4CCN3C(=O)[C@H]2CO)cc1 | 2 | 14 | -2 | 0 | / | 0
Cc1ccccc1CN1C(=O)CN(S(C)(=O)=O)CC1(C)C(=O)NCc1ccccc1 (stereo not given) | 11 | 22* | 4 | 0 | / | 0
O=C(C[C@@H]1C=C[C@H](NC(=O)Cc2cccnc2)[C@H](CO)O1)Nc1ccc(-c2ccccc2)cc1 | -7 | -2 | -4 | 0 | / | /
C[C@@H]1CN([C@H](C)CO)C(=O)c2cc(NC(=O)CCC(F)(F)F)ccc2O[C@@H]1CN(C)S(=O)(=O)c1ccccc1 | / | -4 | -1 | 2 | -13 | 0
COCC#Cc1ccc([C@H]2[C@H](CO)N3C(=O)CN(C(=O)C4CCCC4)C[C@@H]23)cc1 | 4 | 12 | 5 | 0 | / | /
NC1=C(Br)C(=O)c2ccccc2C1=O | -2 | -9 | -3 | 0 | 36 | 0
CC(=O)Nc1ccc(S(=O)(=O)N2CCN(Cc3ccccn3)CC2)cc1 | -7 | / | / | / | 7 | /
C[C@H](CO)N1C[C@H](C)[C@@H](CN(C)S(=O)(=O)c2ccc(F)cc2)Oc2cc(-c3cccc(F)c3)ccc2S1(=O)=O | -1 | -5 | 17* | -1 | -5 | 0
O=C(O)c1cccc(NC(=S)NC(NC(=O)c2cccc([N+](=O)[O-])c2)C(Cl)(Cl)Cl)c1 (stereo not given) | -1 | 4 | 0 | 0 | 32 | 2.8*
C[C@H](CO)N1C[C@H](C)[C@H](CN(C)Cc2ccc(-c3ccccc3)cc2)Oc2cc(C#C[C@@H](C)O)ccc2S1(=O)=O | / | 3 | 25* | 1 | -5 | 0
O=C(Cc1cccc(NC(=O)C2CCCN(C(=O)C3CC3)C2)c1)Nc1cccc(C(=O)N2CCCC2)c1 (stereo not given) | 2 | -12 | / | 0 | -4 | 0
O=C(C[C@H]1CC[C@H]2[C@@H](COC[C@H](O)CN2Cc2ccccc2F)O1)N1CCc2ccccc2C1 | -5 | 28* | -9 | 1 | 17 | 0
CN(C)C(=O)c1cccc(-c2ccc([C@H]3[C@@H](CO)N4CCCCN(S(C)(=O)=O)C[C@@H]34)cc2)c1 | / | 19 | 41* | 0 | -5 | 1
CCCCNC(=O)c1ccc(NS(=O)(=O)c2ccc3[nH]c(=O)[nH]c3c2)cc1 | / | 23* | -4 | 0 | -3 | 0
CCOC(=O)N1CCN(C(=O)C2CCN(S(=O)(=O)c3cc(OC)ccc3OC)CC2)CC1 | -4 | -4 | 8 | 0 | 5 | 43*
COc1ccc2c3c(n(C)c2c1)[C@@H](CO)N(C(=O)Nc1ccc(F)cc1)CC31CCN(C(=O)Cc2ccncc2)CC1 | / | 40* | / | 0 | / | 0
CC(C)(C)[S@@](=O)N1Cc2cc(C(=O)N[C@@H]3CCN(Cc4ccccc4)C3)nc(-c3cccc(-c4cccnc4)c3)c2[C@H]1CCO | 19 | 6 | -2 | 0 | -5 | 0
Cc1ccc(NC(=O)Nc2ccc3c(c2)C(=O)N(C)[C@@H]2CC[C@@H](CC(=O)NCC(F)(F)F)O[C@H]2CO3)cc1 | -6 | 0 | -7 | 0 | 14 | -1
SMILES | FN deposition inh | DENV2 CPE | SIRT5 block | XiGFP reactiv | ARNT TACC3 PPI | FGF22 binding
CCCCCCSc1ccc([C@@H]2[C@H]3C(=O)N(C)C(=O)[C@H]3[C@]3(C(=O)OC)CCCCN23)cc1OC | 31* | -3 | -1 | 0 | 8 | 0
Clc1cc(Br)ccc1OCCN1CCOCC1 | -2 | -7 | 26* | 0 | / | 0
CC(C)(C)NC(=O)C(c1ccccc1)n1c(=O)c(-c2ccco2)nc2ccccc21 (stereo not given) | -7 | ? | -2 | 0 | / | 0
Cc1ccc(S(=O)(=O)N(C)C[C@@H]2Oc3ncc(C#Cc4ccccc4)cc3C(=O)N([C@H](C)CO)C[C@@H]2C)cc1 | 4 | -2 | 16* | 1 | 15 | 0
O=C(O)Cc1ccc(NC(=O)Nc2ccc(Br)cc2)cc1 | 9 | 3 | 9 | 0 | -4 | 0
S=C(Nc1ccc2nc(-c3ccccn3)c(-c3ccccn3)nc2c1)N1CCCCCC1 | 0 | -1 | 9 | 0 | 8 | 0
C[C@@H]1CCCCO[C@@H](CN(C)C(=O)Nc2ccc(F)cc2)[C@H](C)CN([C@H](C)CO)C(=O)c2cc(NC(=O)Nc3ccccc3)ccc2O1 | 6 | 0 | 13 | 0 | -3 | 1
COc1ccccc1-c1nnc(-c2ccc(C)cc2)o1 | -8 | -9 | -2 | 0 | 25 | 0
CC(C)N(Cc1ccccc1)C(=S)Nc1ccc(F)cc1 | 7 | 1 | -2 | 0 | 1 | 43*
COc1ccc(NC(=O)Nc2ccc3c(c2)CC(=O)N([C@H](C)CO)C[C@@H](C)[C@@H](CN(C)S(=O)(=O)c2ccc(OC)cc2)O3)cc1 | / | 40* | 1 | 0 | 12 | 0
C[C@@H]1CN([C@H](C)CO)C(=O)c2cc(-c3cccnc3)cnc2O[C@H]1CN(C)C | -29 | / | -3 | -1 | -1 | 1
CSCCC(NC(=O)c1ccco1)C(=O)NCC1CCCO1 (stereo not given) | 8 | 67* | -1 | 0 | / | 0
C[C@@H]1CN([C@@H](C)CO)C(=O)c2cc(C3=CCCCC3)cnc2O[C@H]1CN(C)Cc1cccc(F)c1 | -23 | -8 | 6 | 0 | 2 | 0

High-throughput results (PubChem)
